Experimental data taken from ChEMBL document CHEMBL3407462, “Further insights into the SAR of α-substituted cyclopropylamine derivatives as inhibitors of histone demethylase KDM1A” (Eur J Med Chem, 2015).
The source made the active and inactive calls. The rule behind the calls is not given here.

Biological target: LSD1/CoREST complex (Homo sapiens) (UniProt O60341+Q9UKL0)
Assay: Inhibition of human recombinant KDM1A/CoREST complex expressed in Escherichia coli using mono-methylated H3-K4 peptide containing 21 amino acids as substrate up to 100 uM preincubated for 15 mins followed by substrate addition measured for 12 mins by fluorescence assay
Procedure, shortened: (§1)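 KDM1A/CoREST co-purified from E. coli as separate proteins; 20 nM complex preincubated 15 min at RT with inhibitor, 50 µM Amplex UltraRed and 0.023 µM HRP in 50 mM Tris-HCl pH 8.0, 0.05 mg/ml BSA. Reaction started with 4.5 µM H3K4me1 21-mer peptide. H2O2 release read by fluorescence (ex 510/em 595 nm) for 12 min, aerobic. Tested twice in duplicate; IC50 reported.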

Chain of LSD1/CoREST complex (Homo sapiens) (Q9UKL0 whole entry, looked up, other chains not shown): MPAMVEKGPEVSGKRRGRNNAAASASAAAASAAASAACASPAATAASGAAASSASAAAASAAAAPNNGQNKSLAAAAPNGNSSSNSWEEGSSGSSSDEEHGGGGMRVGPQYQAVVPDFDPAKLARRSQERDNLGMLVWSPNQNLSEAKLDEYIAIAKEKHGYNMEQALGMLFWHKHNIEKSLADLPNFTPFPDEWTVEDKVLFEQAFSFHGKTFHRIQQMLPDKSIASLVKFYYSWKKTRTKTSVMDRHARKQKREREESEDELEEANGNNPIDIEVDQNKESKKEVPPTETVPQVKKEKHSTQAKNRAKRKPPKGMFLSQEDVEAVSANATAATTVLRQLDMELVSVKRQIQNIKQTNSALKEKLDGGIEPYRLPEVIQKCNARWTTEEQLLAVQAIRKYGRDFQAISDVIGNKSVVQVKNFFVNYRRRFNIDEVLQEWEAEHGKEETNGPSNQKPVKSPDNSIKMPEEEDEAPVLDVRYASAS

Row | inhibition | SMILES
1 | inactive | O=C1COC[C@]2(C[C@H]2c2ccccc2)N1
2 | inactive | O=C1NCCN[C@]12C[C@@H]2c1ccccc1

Biological target: LSD1/CoREST complex (Homo sapiens, UniProt O60341)
Assay: Inhibition of human recombinant KDM1A/CoREST complex expressed in Escherichia coli using mono-methylated H3-K4 peptide containing 21 amino acids as substrate preincubated for 15 mins followed by substrate addition measured for 12 mins by fluorescence assay
Procedure, shortened: as §1

Row | SMILES | IC50 [nM]
3 | N[C@@]1(CCc2ccccc2)C[C@@H]1c1ccc(F)cc1 (mixture of isomers) | 173
4 | CC[C@]1(N)C[C@@H]1c1ccc(F)cc1 (mixture of isomers) | 1020
5 | CC[C@]1(N)C[C@@H]1c1cccc(C(F)(F)F)c1 (racemic) | 118
6 | N[C@@]1(Cc2ccccc2)C[C@@H]1c1ccc(Br)cc1 (racemic) | 187
7 | CC[C@]1(N)C[C@@H]1c1cccc(Br)c1 (racemic) | 31
8 | N[C@@]1(Cc2ccc3ccccc3c2)C[C@@H]1c1cccc(Br)c1 (racemic) | 251
9 | N[C@@]1(Cc2ccccc2)C[C@@H]1c1ccc(Cl)cc1 (mixture of isomers) | 230
10 | CC[C@]1(N)C[C@@H]1c1ccccc1Br (mixture of isomers) | 350
11 | CC[C@]1(N)C[C@@H]1c1ccc(Br)c(F)c1 (racemic) | 35
12 | CC[C@]1(N)C[C@@H]1c1cccc(OC)c1 (mixture of isomers) | 123
13 | CC[C@]1(N)C[C@@H]1c1ccc(OC(F)(F)F)cc1 (racemic) | 1160
14 | N[C@@]1(Cc2ccccc2)C[C@@H]1c1ccc(F)cc1 (mixture of isomers) | 1050
15 | CC[C@]1(N)C[C@@H]1c1ccc(Br)cc1 (mixture of isomers) | 121
16 | CC[C@]1(N)C[C@@H]1c1ccccc1F (racemic) | 352
17 | N[C@@]1(Cc2ccc3ccccc3c2)C[C@@H]1c1ccc(Cl)cc1 (racemic) | 263
18 | CC[C@]1(N)C[C@@H]1c1ccc(Cl)cc1 (mixture of isomers) | 178
19 | CC[C@]1(N)C[C@@H]1c1cccc(F)c1 (mixture of isomers) | 79
20 | N[C@@]1(c2ccccc2)C[C@@H]1c1ccc(Br)cc1 (racemic) | 47
21 | N[C@@]1(CCc2ccccc2)C[C@@H]1c1cccc(Br)c1 (mixture of isomers) | 94
22 | CC[C@]1(N)C[C@@H]1c1ccc(C(F)(F)F)cc1 (racemic) | 248
23 | CC[C@]1(N)C[C@@H]1c1cccc(Cl)c1 (racemic) | 38
24 | CC[C@]1(N)C[C@@H]1c1ccccc1Cl (racemic) | 258
25 | N[C@@]1(Cc2ccc3ccccc3c2)C[C@@H]1c1cccc(Cl)c1 (racemic) | 158
26 | N[C@@]1(c2ccccc2)C[C@@H]1c1ccc(Cl)cc1 (mixture of isomers) | 554
27 | N[C@@]1(CCc2ccccc2)C[C@@H]1c1ccc(Br)cc1 (racemic) | 101
28 | N[C@@]1(CCc2ccccc2)C[C@@H]1c1ccc(Cl)cc1 (racemic) | 96
29 | N[C@@]1(Cc2ccc3ccccc3c2)C[C@@H]1c1ccc(F)cc1 (racemic) | 642
30 | N[C@@]1(Cc2ccc3ccccc3c2)C[C@@H]1c1ccc(Br)cc1 (mixture of isomers) | 279
